Source: ChEMBL document CHEMBL1157669, “New oligo-beta-(1,3)-glucan derivatives as immunostimulating agents” (Bioorg Med Chem, 2010)
Active and inactive are the calls of the source. No cut-off for these calls is given here.

Legend:
[1] = tested on: Caco-2; assay: Cytotoxicity against human Caco-2 cells assessed as effect on cell growth at 0.1 to 25 uM after 24 to 48 hrs by Hoechst 3342 staining-based imaging analysis; details: caco-2, 25 µM
In short: (§1)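 Human tumour lines (liver, colon, prostate, breast, lung) and resting normal diploid skin fibroblasts were grown per supplier guidance. 4×10³ cells/well attached for 24 h, then were exposed to increasing compound concentrations for 1 and 2 days. Cells were fixed in 4% paraformaldehyde, nuclei stained with Hoechst 3342, and counted by automated imaging from four pictures per well.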

[2] = tested on: HCT-116; assay: Cytotoxicity against human HCT116 cells assessed as effect on cell growth at 0.1 to 25 uM after 24 to 48 hrs by Hoechst 3342 staining-based imaging analysis; details: hct-116, 25 µM; in short: as §1
[3] = Cytotoxicity against human HuH7 cells assessed as effect on cell growth at 0.1 to 25 uM after 24 to 48 hrs by Hoechst 3342 staining-based imaging analysis; details: huh-7, 25 µM; in short: as §1
[4] = Cytotoxicity against human NCI/ADR cells assessed as effect on cell growth at 0.1 to 25 uM after 24 to 48 hrs by Hoechst 3342 staining-based imaging analysis; in short: as §1
[5] = tested on: PC-3; assay: Cytotoxicity against human PC3 cells assessed as effect on cell growth at 0.1 to 25 uM after 24 to 48 hrs by Hoechst 3342 staining-based imaging analysis; details: pc-3, 25 µM; in short: as §1
[6] = Cytotoxicity against human skin fibroblast assessed as effect on cell growth at 0.1 to 25 uM after 24 to 48 hrs by Hoechst 3342 staining-based imaging analysis; in short: as §1
[7] = tested on: Mus musculus; assay: Immunostimulatory activity in BALB/c mouse assessed as increase in granulocyte count in peripheral blood at 100 ug, ip after 24 hrs; format: functional, organism-based
[8] = tested on: Mus musculus; assay: Immunostimulatory activity in BALB/c mouse assessed as decrease in lymphocyte count in peripheral blood at 100 ug, ip after 24 hrs; format: functional, organism-based
[9] = tested on: Mus musculus; assay: Immunostimulatory activity in BALB/c mouse assessed as influx of macrophages into peritoneal cavity at 100 ug, ip after 24 hrs; format: functional, organism-based
In short: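 Female BALB/c mice (6–8 weeks) got one ip injection of sample. Peritoneal cavity cells were collected and percentages of macrophages, lymphocytes and mast cells scored. Values are the mean of three independent experiments ± SD.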

[10] = tested on: Mus musculus; assay: Immunostimulatory activity in BALB/c mouse assessed as induction of peripheral blood monocyte phagocytosis at 100 ug, ip after 24 hrs; format: functional, organism-based
In short: (§2)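 Female BALB/c mice (6–8 weeks) were injected ip with oligosaccharide 24 h before the test. Heparinised (5 IU/mL) orbital plexus blood was incubated with synthetic HEMA microspheres. Two smears from two parallel samples were stained with Accustain. Monocytes and granulocytes holding three or more particles were scored positive. Mean ± SD; P <0.05.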

[11] = tested on: Mus musculus; assay: Immunostimulatory activity in BALB/c mouse assessed as induction of peripheral blood granulocyte phagocytosis at 100 ug, ip after 24 hrs; format: functional, organism-based; in short: as §2
[12] = tested on: Mus musculus; assay: Immunostimulatory activity in BALB/c mouse assessed as induction of peritoneal macrophage phagocytosis at 100 ug, ip after 24 hrs; format: functional, organism-based
In short: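 Oligosaccharide was given ip to female BALB/c mice (6–8 weeks) 24 h before harvest. Peritoneal macrophages were isolated, diluted to 1×10⁷ in RPMI-1640 with 5% fetal calf serum, and incubated with HEMA microspheres. Smears were stained with Accustain, and phagocytosis was scored with differential counts; cells with three or more particles counted positive.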

[13] = species: Mus musculus; assay: Immunostimulatory activity in BALB/c mouse splenocytes assessed as induction of IL2 production at 100 ug after 72 hrs; format: functional, organism-based; details: Splenocyte
In short: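 Spleen cells came from female BALB/c mice (6–8 weeks) injected ip with oligosaccharide; controls were PBS-injected mice. Cells were plated at 2×10⁶/mL in RPMI-1640 with 5% FCS, with Concanavalin A added to positive-control wells. After 72 h at 37 °C and 5% CO₂, supernatant IL-2 was measured with a Quantikine mouse IL-2 kit. Mean of three independent experiments ± SD.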

SMILES | Activity [1] | Activity [2] | Activity [3] | Activity [4] | Activity [5] | Activity [6] | Activity [7] | Activity [8] | Activity [9] | Activity [10] | Activity [11] | Activity [12] | Activity [13]
OC[C@H]1O[C@@H](O[C@@H]2[C@@H](O)[C@H](O[C@@H]3[C@@H](O)[C@H](O[C@@H]4[C@@H](O)[C@H](O[C@H]5[C@H](O)[C@@H](CO)OC(O)[C@H]5O)O[C@H](CO)[C@H]4O)O[C@H](CO)[C@H]3O)O[C@H](CO)[C@H]2O)[C@H](O)[C@@H](O)[C@@H]1O (some centres not stated) | Non-toxic | Non-toxic | Non-toxic | Non-toxic | Non-toxic | Non-toxic | Active | Active | Active | Active | Active | Active | Active
OC[C@H]1O[C@@H](O[C@@H]2[C@@H](O)[C@H](O[C@@H]3[C@@H](O)[C@H](O[C@@H]4[C@@H](O)[C@H](O[C@@H]5[C@@H](O)[C@H](O[C@H]6[C@H](O)[C@@H](CO)OC(O)[C@H]6O)O[C@H](CO)[C@H]5O)O[C@H](CO)[C@H]4O)O[C@H](CO)[C@H]3O)O[C@H](CO)[C@H]2O)[C@H](O)[C@@H](O)[C@@H]1O (some centres not stated) | Non-toxic | Non-toxic | Non-toxic | Non-toxic | Non-toxic | Non-toxic | Active | Active | Active | Active | Active | Active | –
OC[C@H]1O[C@@H](O[C@@H]2[C@@H](O)[C@H](O[C@@H]3[C@@H](O)[C@H](O[C@@H]4[C@@H](O)[C@H](O[C@@H]5[C@@H](O)[C@H](O[C@@H]6[C@@H](O)[C@H](O[C@@H]7[C@@H](O)[C@H](O)O[C@H](CO)[C@H]7O)O[C@H](CO)[C@H]6O)O[C@H](CO)[C@H]5O)O[C@H](CO)[C@H]4O)O[C@H](CO)[C@H]3O)O[C@H](CO)[C@H]2O)[C@H](O)[C@@H](O)[C@@H]1O | – | – | – | – | – | – | Active | Active | Active | Active | Active | Active | –
OC[C@H]1O[C@@H](O[C@@H]2[C@@H](O)[C@H](O[C@@H]3[C@@H](O)[C@H](O[C@@H]4[C@@H](O)[C@H](O[C@@H]5[C@@H](O)[C@H](O)O[C@H](CO)[C@H]5O)O[C@H](CO)[C@H]4O)O[C@H](CO)[C@H]3O)O[C@H](CO)[C@H]2O)[C@H](O)[C@@H](O)[C@@H]1O | – | – | – | – | – | – | Active | Active | Active | Active | Active | Active | –
